“And” between values parts separate entries of the source, which are not always exact repeats. Identical values can stand only once.
What was measured:
[1] = tested on: Canis familiaris; assay: Heart rate was determined by intraduodenal administration of two dosages of 24 mg/kg of compound in anesthetized dogs. Value was reported for experiment 2; type: functional, Canis lupus familiaris
In short: (§1)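 Anesthetized dogs; compound given intraduodenally, generally as two doses, the second a cumulative (high) dose. LV functional refractory period and conduction time measured 15, 30 and 45 min after dosing; heart rate and blood pressure measured during nonpacing intervals. Values are % change from control, given per individual animal. Active if FRP or CT prolonged by ≥12%.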

[2] = tested on: Canis familiaris; assay: Heart rate was determined by intraduodenal administration of two dosages of 30 mg/kg of compound in anesthetized dogs. Value was reported for experiment 1; type: functional, Canis lupus familiaris; in short: as §1
[3] = tested on: Canis familiaris; assay: Conduction time was determined by intraduodenal administration of two doses of 10 mg/kg (low dose) of compound in anesthetized dogs. Value was reported for experiment 2; type: functional, Canis lupus familiaris; in short: as §1
[4] = tested on: Canis familiaris; assay: Conduction time was determined by intraduodenal administration of two doses of 24 mg/kg (high dose) of compound in anesthetized dogs. Value was reported for experiment 2; type: functional, Canis lupus familiaris; in short: as §1
[5] = tested on: Canis familiaris; assay: Conduction time was determined by intraduodenal administration of two doses of 30 mg/kg (high dose) of compound in anesthetized dogs. Value was reported for experiment 1; type: functional, Canis lupus familiaris; in short: as §1
[6] = tested on: Canis familiaris; assay: Conduction time was determined by intraduodenal administration of two doses of 10 mg/kg (low dose) of compound in anesthetized dogs. Value was reported for experiment 1; type: functional, Canis lupus familiaris; in short: as §1
[7] = tested on: Canis familiaris; assay: Heart rate was determined by intraduodenal administration of two doses of 10 mg/kg (low dose) of compound in anesthetized dogs. Value was reported for experiment 1; type: functional, Canis lupus familiaris; in short: as §1
[8] = tested on: Canis familiaris; assay: Heart rate was determined by intraduodenal administration of two dosages of 10 mg/kg of compound in anesthetized dogs. Value was reported for experiment 2; type: functional, Canis lupus familiaris; in short: as §1
[9] = tested on: Canis familiaris; assay: Left ventricular refractory period was determined by intraduodenal administration of two doses of 10 mg/kg (low dose) of compound in anesthetized dogs. Value was reported for experiment 1; type: functional, Canis lupus familiaris, Cardiac ventricle
[10] = tested on: Canis familiaris; assay: Left ventricular refractory period was determined by intraduodenal administration of two doses of 10 mg/kg (low dose) of compound in anesthetized dogs. Value was reported for experiment 2; type: functional, Canis lupus familiaris, Cardiac ventricle
[11] = tested on: Canis familiaris; assay: Left ventricular refractory period was determined by intraduodenal administration of two doses of 24 mg/kg (high dose) of compound in anesthetized dogs. Value was reported for experiment 2; type: functional, Canis lupus familiaris, Cardiac ventricle
[12] = tested on: Canis familiaris; assay: Left ventricular refractory period was determined by intraduodenal administration two doses of 30 mg/kg (high dose) of compound in anesthetized dogs. Value was reported for experiment 1; type: functional, Canis lupus familiaris, Cardiac ventricle
[13] = tested on: Canis familiaris; assay: Mean arterial blood pressure was determined by intraduodenal administration of two dosages of 30 mg/kg of compound in anesthetized dogs. Value was reported for experiment 1; type: functional, Canis lupus familiaris
In short: (§2)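 Anesthetized dogs received two intraduodenal doses, the second cumulative (low dose/high dose). Left ventricular FRP and CT were measured 15, 30 and 45 min after dosing. Heart rate and mean blood pressure were taken during nonpacing intervals. Values are percent change from control. The vehicle was 5% dextrose in water/tragacanth. Activity was defined as ≥12% prolongation of FRP or CT.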

[14] = tested on: Canis familiaris; assay: Mean arterial blood pressure was determined by intraduodenal administration of two dosages of 10 mg/kg of compound in anesthetized dogs. Value was reported for experiment 1; type: functional, Canis lupus familiaris; in short: as §2
[15] = tested on: Canis familiaris; assay: Mean arterial blood pressure was determined by intraduodenal administration of two dosages of 10 mg/kg of compound in anesthetized dogs. Value was reported for experiment 2; type: functional, Canis lupus familiaris; in short: as §2
[16] = tested on: Canis familiaris; assay: Mean arterial blood pressure was determined by intraduodenal administration of two dosages of 24 mg/kg of compound in anesthetized dogs. Value was reported for experiment 2; type: functional, Canis lupus familiaris
[17] = species on record: Canis familiaris; assay: In vitro electrophysiological evaluation in canine cardiac ventricular muscle reported as maximum % change for functional refractory period (FRP) at 0.1-100 uM concentration range; concentration at which it occurred is 100 uM.; parameters: species or system Canis lupus familiaris, Muscle tissue
In short: (§3)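 Canine right ventricle and papillary muscle strips in oxygenated Tyrode's solution, fitted with stimulating and recording electrodes. The extra-stimulus conduction-interval method was adapted for in vitro use. FRP and CT were read from a conduction-interval curve before and after various compound concentrations, and expressed as percent change from control. Compounds were taken from 10 mM deionized-water stock into Tyrode's. Each strip was used once as its own control.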

[18] = species on record: Canis familiaris; assay: In vitro electrophysiological evaluation in canine cardiac ventricular muscle reported as % change for the functional refractory period (FRP) at 10 uM at concentration range of 0.1-100 uM; parameters: species or system Canis lupus familiaris, Muscle tissue; in short: as §3
[19] = species on record: Canis familiaris; assay: In vitro electrophysiological evaluation in canine cardiac ventricular muscle reported as % change for conduction time(CT) at 10 uM at 0.1-100 uM concentration range; Minimal (<10% decrease or increase in CT).; type: functional, Canis lupus familiaris, Muscle tissue
[20] = species on record: Canis familiaris; assay: In vitro electrophysiological evaluation in canine cardiac ventricular muscle reported as maximum % change for conduction time(CT) at 0.1-100 uM concentration range; Minimal (<10% decrease or increase in CT).; type: functional, Canis lupus familiaris, Muscle tissue; in short: as §3
[21] = species on record: Canis familiaris; assay: In vitro electrophysiological evaluation in canine cardiac Purkinje fibres reported as percent change Vmax at 10 uM at concentration range of 1-100 uM.; type: functional; settings: Canis lupus familiaris, Purkinje fiber
In short: (§4)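 Canine cardiac Purkinje fibres, intracellular microelectrode recording, paced at a basic cycle length of 1 s. APD95 and Vmax read simultaneously. Compound: 10 mM stock in deionized water, diluted into Tyrode's solution, tested over the stated concentration range. Each fibre used once as its own control. Result is % change from control, given at 10 µM or as the maximum with its concentration. M = <10% decrease or an increase in Vmax.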

[22] = species on record: Canis familiaris; assay: In vitro electrophysiological evaluation in canine cardiac Purkinje fibres reported as percent change Vmax at 10 uM at concentration range of 1-100 uM; Minimal (<10% decrease or increase in V max).; type: functional; settings: Canis lupus familiaris, Purkinje fiber; in short: as §4
[23] = species on record: Canis familiaris; assay: In vitro electrophysiological evaluation in canine cardiac Purkinje fibres reported as maximum percent change Vmax concentration range of 1-100 uM; Minimal (<10% decrease or increase in V max).; type: functional; settings: Canis lupus familiaris; Purkinje fiber; in short: as §4
[24] = species on record: Canis familiaris; assay: In vitro electrophysiological evaluation in canine cardiac occurred is 100 uM; type: functional; settings: Canis lupus familiaris; Heart
[25] = species on record: Canis familiaris; assay: In vitro electrophysiological evaluation in canine cardiac Purkinje fibres reported as % change for action potential duration at 1-100 uM concentration range; type: functional, Canis lupus familiaris, Purkinje fiber; in short: as §4
[26] = species on record: Canis familiaris; assay: In vitro electrophysiological evaluation in canine cardiac Purkinje fibres reported as % change for action potential duration at a concentration of 10 uM; type: functional, Canis lupus familiaris, Purkinje fiber; in short: as §4
[27] = species on record: Canis familiaris; assay: In vitro electrophysiological activity in canine cardiac occurred is 100 uM; type: functional, Canis lupus familiaris, Heart
[28] = species on record: Canis familiaris; assay: (§5) In vitro electrophysiological activity in canine cardiac occurred is 10 uM; type: functional, Canis lupus familiaris, Heart
[29] = species on record: Canis familiaris; assay: as §5; type: functional, Canis lupus familiaris, Heart; remark: listed apart in the source

Cl.O=C(CCC1C(=O)C2CCN1CC2)c1ccc([N+](=O)[O-])cc1 (centres undefined)
HR [1]: -40%
HR [2]: -31%
CT [3]: 6%
CT [4]: 11%
CT [5]: 2%
CT [6]: -1%
HR [7]: -23%
HR [8]: -35%
LV FRP [9]: 14%
LV FRP [10]: 16%
LV FRP [11]: 19%
LV FRP [12]: 15%
Mean blood pressure [13]: -21%
Mean blood pressure [14]: -11%
Mean blood pressure [15]: -10%
Mean blood pressure [16]: -1%
FRP [17]: 25% and 22%
FRP [18]: 15% and 17%
CT [19]: <10%
CT [20]: <10%
Vmax [21]: -17%
Vmax [22]: < 10%
Vmax [23]: < 10%
Vmax [24]: -23%
APD95 [25]: 53% and 25%
APD95 [26]: 36%
APD95 [27]: 13% and -10%
APD95 [28]: 36% and 25%
APD95 [29]: 53%
